In brackets after ≈: the same amount, converted by molar mass.
Tests used:
[1] = test system: Coxsackievirus B3; assay: Antiviral activity against Coxsackie virus B3 […] infected in human HeLa cells assessed as reduction of virus-induced cytopathic effect by MTT assay; format: functional, organism-based, Nancy
Summary of the method: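 HeLa monolayers were exposed to 100 TCID₅₀ of CVB3 […] together with serial 2-fold compound dilutions below CC₅₀, in DMEM with 2% serum. Uninfected and untreated infected wells served as controls. Plates were kept at 37 °C in humidified CO₂ until virus control CPE peaked, then read by MTT. IC₅₀ is the concentration reducing CPE by 50%, as mean of three independent experiments.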

[2] = Cytotoxicity against human HeLa cells after 48 hrs by MTT assay; format: cell-based
Summary of the method: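 HeLa monolayers were treated with compound at 200–6.25 µg/mL in DMEM with 2% serum for 48 h at 37 °C. MTT (0.5 mg/mL in PBS) was added for 4 h, then DMSO for 30 min at room temperature, and OD was read at 570/630 nm. CC₅₀ was taken from the mean dose-response curve of three independent experiments.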

[3] = Therapeutic index, CC50 for human HeLa cells to IC50 for Coxsackie virus B3 […]; format: cell-based; conditions: read-out: Ratio CC50/IC50
Summary of the method: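 TI is CC₅₀ divided by IC₅₀. CC₅₀ comes from a 48 h HeLa MTT viability assay; IC₅₀ comes from an MTT-read CPE-inhibition assay with 100 TCID₅₀ CVB3 […] in HeLa cells. Both use DMEM with 2% serum at 37 °C and are means of three independent experiments.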

[4] = Enterovirus B, Nancy, HeLa, read-out: IC50

Row | SMILES | IC50 ([1]; hela) | CC50 at 48 h [2] [µg/mL] | IC50 [1, 4] [µg/mL] | selectivity ratio [3]
1 | C[C@@H]1CO[C@@]2(C[C@@H]1OC(=O)c1ccc(O)cc1)O[C@@H]1C[C@@H](C(=O)O[C@@H]3O[C@H](CO)[C@@H](O)[C@H](O)[C@H]3O[C@@H]3O[C@H](CO)[C@@H](O)[C@H](O)[C@H]3O)C[C@@H](O)[C@]1(O)C2=O [4'-HYDROXYPHYLLAEMBLICIN B] | Not Active |  |  | 
2 | COC(=O)[C@H]1C[C@@H](O)[C@]2(O)C(=O)[C@]3(C[C@H](OC(=O)c4ccccc4)[C@H](C)CO3)O[C@@H]2C1 [PHYLLAEMBLIC ACID METHY ESTER] |  | 214 (≈ 492 µM) | 21.8 (≈ 50.2 µM) | 9.8
3 | C[C@@H]1CO[C@@]2(C[C@@H]1OC(=O)c1ccccc1)O[C@@H]1C[C@@H](C(=O)O)C[C@@H](O)[C@]1(O)C2=O [PHYLLAEMBLIC ACID] | Not Active |  |  | 
4 | C[C@@H]1CO[C@@]2(C[C@@H]1OC(=O)c1ccccc1)O[C@@H]1C[C@@H](C(=O)O[C@@H]3O[C@H](CO)[C@@H](O)[C@H](O)[C@H]3O)C[C@@H](O)[C@]1(O)C2=O [PHYLLAEMBLICIN A] | Not Active |  |  | 
5 | C[C@@H]1CO[C@@]2(C[C@@H]1OC(=O)c1ccccc1)O[C@@H]1C[C@@H](C(=O)O[C@@H]3O[C@H](CO)[C@@H](O)[C@H](O)[C@H]3O[C@@H]3O[C@H](CO)[C@@H](O)[C@H](O)[C@H]3O)C[C@@H](O)[C@]1(O)C2=O [PHYLLAEMBLICIN B] |  | 50.2 (≈ 67.4 µM) | 7.8 (≈ 10.5 µM) | 6.4
6 | C[C@@H]1CO[C@@]2(C[C@@H]1OC(=O)c1ccccc1)O[C@@H]1C[C@@H](C(=O)O[C@@H]3O[C@H](CO)[C@@H](O)[C@H](O)[C@H]3O[C@@H]3O[C@H](CO)[C@@H](O)[C@H](O)[C@H]3O[C@@H]3OC[C@@H](O)[C@@H](O)[C@@H]3O)C[C@@H](O)[C@]1(O)C2=O [PHYLLAEMBLICIN C] |  | 67.7 (≈ 77.2 µM) | 11 (≈ 12.5 µM) | 6.2
7 | C[C@@H]1CO[C@@]2(C[C@@H]1OC(=O)c1ccccc1)O[C@@H]1C[C@@H](C(=O)O[C@@H]3O[C@H](CO)[C@@H](O)[C@H](O)[C@H]3O[C@@H]3O[C@H](CO)[C@@H](O)[C@H](O)[C@H]3O[C@@H]3OC[C@H](O)[C@@H](O)[C@@H]3O)C[C@@H](O)[C@]1(O)[C@H]2O [PHYLLAEMBLICIN E] | Not Active |  |  | 
8 | C[C@@H]1CO[C@@]2(C[C@@H]1OC(=O)c1ccccc1)O[C@@H]1C[C@@H](C(=O)OC[C@H]3O[C@@H](O[C@H]4[C@H](OC(=O)[C@H]5C[C@@H](O)[C@]6(O)C(=O)[C@]7(C[C@H](OC(=O)c8ccccc8)[C@H](C)CO7)O[C@@H]6C5)O[C@H](CO)[C@@H](O)[C@@H]4O)[C@H](O)[C@@H](O)[C@@H]3O)C[C@@H](O)[C@]1(O)C2=O [PHYLLAEMBLICIN F] | Not Active |  |  | 
9 | NC(=O)c1ncn([C@@H]2O[C@H](CO)[C@@H](O)[C@H]2O)n1 [RIBAVIRIN] |  | 426 (≈ 1740 µM) | 20.3 (≈ 83.1 µM) | 21
